What was measured:
[1] = system: Human gammaherpesvirus 4; assay: Inhibitory effect on TPA-induced Epstein-Barr virus early antigen activation in Raji cells at 1000 mol ratio/32 pmol TPA relative to TPA; format: functional; set-up: scale not given: the % may be the effect or the level left
Method in brief: (§1)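 Raji cells induced with TPA at 32 pmol (20 ng), taken as 100%. Compounds given as molar ratio to TPA. EBV-EA induction is scored against this TPA-only positive control. Raji cell viability is reported as a percentage. IC50 is the molar ratio to TPA giving 50% inhibition of the positive control.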

[2] = system: Human gammaherpesvirus 4; assay: Inhibitory effect on TPA-induced Epstein-Barr virus early antigen activation in Raji cells at 500 mol ratio/32 pmol TPA relative to TPA; format: functional; set-up: scale not given: the % may be the effect or the level left; method in brief: as §1
[3] = system: Human gammaherpesvirus 4; assay: Inhibitory effect on TPA-induced Epstein-Barr virus early antigen activation in Raji cells at 100 mol ratio/32 pmol TPA relative to TPA; format: functional; set-up: scale not given: the % may be the effect or the level left; method in brief: as §1
[4] = system: Human gammaherpesvirus 4; assay: Inhibitory effect on TPA-induced Epstein-Barr virus early antigen activation in Raji cells at 10 mol ratio/32 pmol TPA relative to TPA; format: functional; set-up: scale not given: the % may be the effect or the level left; method in brief: as §1
[5] = system: Raji; assay: Cell viability of Raji cells at 1000 mol ratio/32 pmol TPA; format: functional, Homo sapiens; method in brief: as §1
[6] = Inhibitory ratio on NOR1-induced NO activation in human Chang liver cells assessed as nitric oxide scavenging activity relative to NOR1; format: functional
Method in brief: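 Chang liver cells (normal human hepatic cells) were used with NOR 1, an NO donor, as the NO source. Compounds were tested at 350 nmol. Scavenging of NO generated by NOR 1 is given as an inhibitory ratio. The ratio for NOR 1 alone (positive control, 350 nm) is set at 1.0.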

Structure (SMILES) | Activity [1] [%] | Activity [2] [%] | Activity [3] [%] | Activity [4] [%] | Activity [5] [%] | Ratio [6]
C[C@H](CC[C@@H](O)C(C)(C)O[C@@H]1O[C@H](CO)[C@@H](O)[C@H](O)[C@H]1O)[C@H]1CC[C@@]2(C)[C@@H]3CC=C4[C@@H](CC[C@H](O[C@@H]5O[C@H](CO)[C@@H](O)[C@H](O)[C@H]5O)C4(C)C)[C@]3(C)[C@H](O)C[C@]12C [MOGROSIDE II B] | 7.2 | 26 | 76 | 100 | 70 | 1.5
C[C@H](CC[C@@H](O[C@@H]1O[C@H](CO[C@@H]2O[C@H](CO)[C@@H](O)[C@H](O)[C@H]2O)[C@@H](O)[C@H](O)[C@H]1O)C(C)(C)O)[C@H]1CC[C@@]2(C)[C@@H]3CC=C4[C@@H](CC[C@H](O[C@@H]5O[C@H](CO)[C@@H](O)[C@H](O)[C@H]5O)C4(C)C)[C@]3(C)CC[C@]12C | 10.6 | 25.7 | 81.9 | 100 | 70 | 1.5
CC1=C(/C=C/C(C)=C/C=C/C(C)=C/C=C/C=C(C)/C=C/C=C(C)/C=C/C2=C(C)CCCC2(C)C)C(C)(C)CCC1 [BETA CAROTENE] | 8.6 |  |  | 100 | 70 | 
C[C@H](CC[C@@H](O[C@@H]1O[C@H](CO)[C@@H](O)[C@H](O)[C@H]1O)C(C)(C)O)[C@H]1CC[C@@]2(C)[C@@H]3C(=O)C=C4[C@@H](CC[C@H](O[C@@H]5O[C@H](CO)[C@@H](O)[C@H](O)[C@H]5O)C4(C)C)[C@]3(C)[C@H](O)C[C@]12C | 7.7 | 24.4 | 80.8 | 100 | 70 | 1.5
C[C@H](CC[C@@H](O[C@@H]1O[C@H](CO)[C@@H](O)[C@H](O)[C@H]1O)C(C)(C)O)[C@H]1CC[C@@]2(C)[C@@H]3CC=C4[C@@H](CC[C@H](O[C@@H]5O[C@H](CO[C@@H]6O[C@H](CO)[C@@H](O)[C@H](O)[C@H]6O)[C@@H](O)[C@H](O)[C@H]5O)C4(C)C)[C@]3(C)[C@H](O)C[C@]12C [MOGROSIDE III A2] | 5.1 | 24 | 75.3 | 100 | 70 | 1.5
CC1(C)[C@@H](O[C@H]2O[C@H](C(=O)O)[C@@H](O)[C@H](O)[C@H]2O[C@@H]2O[C@H](C(=O)O)[C@@H](O)[C@H](O)[C@H]2O)CC[C@]2(C)[C@H]3C(=O)C=C4[C@@H]5C[C@@](C)(C(=O)O)CC[C@]5(C)CC[C@@]4(C)[C@]3(C)CC[C@@H]12 [GLYCYRRHIZIN] |  |  |  |  |  | 2.2
CC1(C)N([O])C(c2ccc(C(=O)O)cc2)=[N+]([O-])C1(C)C |  |  |  |  |  | 8
C[C@H](CC[C@@H](O[C@@H]1O[C@H](CO[C@@H]2O[C@H](CO)[C@@H](O)[C@H](O)[C@H]2O)[C@@H](O)[C@H](O)[C@H]1O)C(C)(C)O)[C@H]1CC[C@@]2(C)[C@@H]3CC=C4[C@@H](CC[C@H](O[C@@H]5O[C@H](CO[C@@H]6O[C@H](CO)[C@@H](O)[C@H](O)[C@H]6O)[C@@H](O)[C@H](O)[C@H]5O)C4(C)C)[C@]3(C)C(=O)C[C@]12C [11-OXOMOGROSIDE IV A] | 10.3 | 27.3 | 82.5 | 100 | 70 | 1.4
C[C@H](CC[C@@H](O[C@@H]1O[C@H](CO[C@@H]2O[C@H](CO)[C@@H](O)[C@H](O)[C@H]2O)[C@@H](O)[C@H](O)[C@H]1O)C(C)(C)O)[C@H]1CC[C@@]2(C)[C@@H]3CC=C4[C@@H](CC[C@H](O)C4(C)C)[C@]3(C)C(=O)C[C@]12C | 8.5 | 25 | 80.6 | 100 | 70 | 1.4

— ChEMBL document CHEMBL1139890, “Cucurbitane glycosides from the fruits of Siraitia gros venorii and their inhibitory effects on Epstein-Barr virus activation” (2007)
